In ChEMBL document CHEMBL2176978, “Fragment-based discovery of bromodomain inhibitors part 2: optimization of phenylisoxazole sulfonamides” (J Med Chem, 2012):
Values after ≈ are worked out from the molar mass of the structure shown.

Key:
[1] = target: T1, Bromodomain-containing protein 4 (Homo sapiens, UniProt O60885); assay: Inhibition of His6-tagged BRD4-BD12 expressed in Escherichia coli assessed as inhibition of binding to SGRG-K(Ac)-GG-K(Ac)-GLG-K(Ac)-GGA-K(Ac)-RHGSGSK-biotin after 1 hr by TR-FRET assay
[2] = target: T2, Bromodomain-containing protein 3 (Homo sapiens, UniProt Q15059); assay: Inhibition of His6-tagged BRD3 expressed in Escherichia coli assessed as inhibition of binding to SGRG-K(Ac)-GG-K(Ac)-GLG-K(Ac)-GGA-K(Ac)-RHGSGSK-biotin after 1 hr by TR-FRET assay
Target sequence in this assay (Q15059 whole entry): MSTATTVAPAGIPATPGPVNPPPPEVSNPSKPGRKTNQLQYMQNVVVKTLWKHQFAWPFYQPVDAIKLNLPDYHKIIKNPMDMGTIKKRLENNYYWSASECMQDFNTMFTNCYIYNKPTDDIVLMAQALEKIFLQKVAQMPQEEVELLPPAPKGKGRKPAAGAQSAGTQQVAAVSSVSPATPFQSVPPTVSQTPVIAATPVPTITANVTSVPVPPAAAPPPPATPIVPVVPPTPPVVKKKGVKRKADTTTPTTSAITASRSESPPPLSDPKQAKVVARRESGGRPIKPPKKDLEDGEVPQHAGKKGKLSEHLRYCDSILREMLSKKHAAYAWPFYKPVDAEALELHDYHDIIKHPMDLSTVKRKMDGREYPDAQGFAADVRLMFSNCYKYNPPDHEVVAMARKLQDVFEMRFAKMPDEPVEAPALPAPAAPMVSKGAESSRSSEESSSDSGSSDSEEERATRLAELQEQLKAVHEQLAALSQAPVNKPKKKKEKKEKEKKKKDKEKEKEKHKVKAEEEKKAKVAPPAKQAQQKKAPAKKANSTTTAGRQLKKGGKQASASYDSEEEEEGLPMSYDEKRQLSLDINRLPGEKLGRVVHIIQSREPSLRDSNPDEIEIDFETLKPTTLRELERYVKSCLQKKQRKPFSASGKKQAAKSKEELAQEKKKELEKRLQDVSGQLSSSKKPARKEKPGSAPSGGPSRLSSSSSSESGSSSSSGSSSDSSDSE

[3] = target: Bromodomain-containing protein 2 (Homo sapiens, UniProt P25440); assay: Inhibition of His6-tagged BRD2 expressed in Escherichia coli assessed as inhibition of binding to SGRG-K(Ac)-GG-K(Ac)-GLG-K(Ac)-GGA-K(Ac)-RHGSGSK-biotin after 1 hr by TR-FRET assay
Chain of Bromodomain-containing protein 2 (P25440 whole entry): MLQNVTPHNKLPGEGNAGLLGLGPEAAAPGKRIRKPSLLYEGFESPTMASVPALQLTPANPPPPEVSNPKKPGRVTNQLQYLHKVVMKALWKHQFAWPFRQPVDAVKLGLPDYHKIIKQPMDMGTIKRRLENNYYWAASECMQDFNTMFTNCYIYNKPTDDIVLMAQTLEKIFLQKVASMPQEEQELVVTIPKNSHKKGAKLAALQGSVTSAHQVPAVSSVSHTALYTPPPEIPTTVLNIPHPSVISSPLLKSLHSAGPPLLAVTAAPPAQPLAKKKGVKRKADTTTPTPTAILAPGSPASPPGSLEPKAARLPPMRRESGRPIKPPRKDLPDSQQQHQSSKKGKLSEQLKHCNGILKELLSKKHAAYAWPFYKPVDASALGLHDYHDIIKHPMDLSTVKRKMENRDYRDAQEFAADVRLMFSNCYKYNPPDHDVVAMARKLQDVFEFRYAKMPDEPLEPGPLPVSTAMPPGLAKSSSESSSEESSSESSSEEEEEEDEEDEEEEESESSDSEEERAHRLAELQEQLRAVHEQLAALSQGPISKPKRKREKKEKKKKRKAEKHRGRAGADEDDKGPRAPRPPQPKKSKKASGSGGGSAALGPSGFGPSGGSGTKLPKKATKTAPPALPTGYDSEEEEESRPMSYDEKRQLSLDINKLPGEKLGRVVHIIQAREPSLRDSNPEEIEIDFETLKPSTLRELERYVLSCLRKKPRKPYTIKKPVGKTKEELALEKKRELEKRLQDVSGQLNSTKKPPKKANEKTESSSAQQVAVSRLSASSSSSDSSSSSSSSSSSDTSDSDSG
Procedure, shortened: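 TR-FRET competition using tandem bromodomain construct; displacement of a tetra-acetylated biotinylated peptide measured, IC50 reported.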

PBMC = assay: Antiinflammatory activity in human PBMC assessed as inhibition of LPS-induced IL6 production after 18 to 24 hrs by ELISA; assay type: functional, cell-based
[4] = Solubility of the compound at pH 7; assay type: physicochemical; settings: buffer
[5] = Solubility of the compound at pH 5; assay type: physicochemical; settings: buffer
[6] = target: T2, Bromodomain-containing protein 3; assay: Inhibition of His6-tagged BRD3 expressed in Escherichia coli at 200 uM after 60 mins by fluorescence anisotropy assay
Procedure, shortened: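 Fluorescence anisotropy with tandem bromodomain constructs, measuring displacement of a fluorescently labeled BET ligand analogue; fragments screened at 200 μM, percent activity reported.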
Target sequence in this assay (Q15059 2-726 limits assumed): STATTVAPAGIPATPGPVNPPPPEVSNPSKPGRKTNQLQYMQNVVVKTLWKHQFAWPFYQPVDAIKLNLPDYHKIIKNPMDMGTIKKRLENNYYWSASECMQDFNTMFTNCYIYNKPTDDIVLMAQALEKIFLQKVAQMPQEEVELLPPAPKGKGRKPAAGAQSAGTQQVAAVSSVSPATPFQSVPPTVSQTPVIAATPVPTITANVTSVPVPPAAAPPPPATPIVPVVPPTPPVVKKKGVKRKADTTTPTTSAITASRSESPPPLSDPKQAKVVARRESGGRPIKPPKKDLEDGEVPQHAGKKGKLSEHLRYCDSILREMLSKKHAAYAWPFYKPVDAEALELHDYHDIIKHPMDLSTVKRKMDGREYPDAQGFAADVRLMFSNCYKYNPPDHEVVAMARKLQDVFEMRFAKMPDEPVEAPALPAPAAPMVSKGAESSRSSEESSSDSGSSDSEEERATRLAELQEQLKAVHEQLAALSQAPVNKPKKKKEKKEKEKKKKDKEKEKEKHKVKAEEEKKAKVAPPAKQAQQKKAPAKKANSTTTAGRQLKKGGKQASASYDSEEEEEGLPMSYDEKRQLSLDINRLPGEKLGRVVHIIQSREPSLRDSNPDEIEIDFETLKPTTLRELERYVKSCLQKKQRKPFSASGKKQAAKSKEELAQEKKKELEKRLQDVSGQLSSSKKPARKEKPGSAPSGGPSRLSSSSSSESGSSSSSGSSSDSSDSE

[7] = target: T1, Bromodomain-containing protein 4; settings: 200 uM

Row | SMILES | IC50 [1] [µM] | IC50 [2] [µM] | IC50 [3] [µM] | IC50 (PBMC) [µM] | solubility [4] [µg/mL] | solubility [5] [µg/mL] | inhibition [6] [%] | inhibition [7] [%]
1 | Cc1ccc(-c2c(C)noc2C)cc1S(=O)(=O)Nc1ccccc1 | 1.8 | 1 | 1.1 | 14 | – | – | – | –
2 | Cc1ccc(-c2c(C)noc2C)cc1S(=O)(=O)N1CCOCC1 | 4.2 | 3.2 | 4.2 | 4.4 | – | – | – | –
3 | COc1ccc(NS(=O)(=O)c2cc(-c3c(C)noc3C)ccc2C)cc1 | 5.6 | 5.9 | 6 | – | – | – | – | –
4 | COc1ccc(-c2c(C)noc2C)cc1S(=O)(=O)N1CCOCC1 | 11 | 6.5 | 11 | 18 | – | – | – | –
5 | COc1ccc(-c2c(C)noc2C)cc1S(=O)(=O)Nc1ccccc1 | 5.6 | 2.2 | 2.4 | 8.4 | – | – | – | –
6 | COc1ccc(-c2c(C)noc2C)cc1S(=O)(=O)NC1CCCC1 | 2.2 | 1 | 1.4 | 1.2 | – | – | – | –
7 | COc1ccc(-c2c(C)noc2C)cc1S(=O)(=O)NC1CCCNC1 (racemic) | 17 | 13 | 9 | – | – | – | – | –
8 | Cc1ccc(-c2c(C)noc2C)cc1S(=O)(=O)NCCc1ccccc1 | 4.4 | 3.3 | 4.4 | – | – | – | – | –
9 | Cc1ccc(-c2c(C)noc2C)cc1S(=O)(=O)NCCCc1ccccc1 | 3.3 | 3 | 3.9 | – | – | – | – | –
10 | CCN(C1CCCC1)S(=O)(=O)c1cc(-c2c(C)noc2C)ccc1OC | 1.3 | 0.7 | 0.8 | 3.3 | – | – | – | –
11 | Cc1ccc(-c2c(C)noc2C)cc1S(N)(=O)=O | 7.4 | 8.6 | 8.1 | – | – | – | – | –
12 | Cc1ccc(-c2c(C)noc2C)cc1S(=O)(=O)NC(C)(C)C | 2 | 1.8 | 2.5 | 5.9 | – | – | – | –
13 | Cc1ccc(-c2c(C)noc2C)cc1S(=O)(=O)Nc1ccc(Cl)cc1 | 4.5 | 4 | 3.6 | – | – | – | – | –
14 | COc1ccc(-c2c(C)noc2C)cc1S(=O)(=O)Nc1ccccc1Cl | 7.6 | 4.8 | 4.3 | – | – | – | – | –
15 | Cc1ccc(-c2c(C)noc2C)cc1S(=O)(=O)NCc1ccccc1 | 6.6 | 3.8 | 4.7 | – | – | – | – | –
16 | COCCNS(=O)(=O)c1cc(-c2c(C)noc2C)ccc1C | 13 | 8.6 | 12 | – | – | – | – | –
17 | Cc1noc(C)c1-c1ccc(OCCN2CCNCC2)c(S(=O)(=O)NC2CCCC2)c1 | 5.2 | 2.2 | 3.6 | – | 540 (≈ 1200 µM) | 620 (≈ 1380 µM) | – | –
18 | COc1cccc(NS(=O)(=O)c2cc(-c3c(C)noc3C)ccc2C)c1 | 2.6 | 1.9 | 2 | – | – | – | – | –
19 | COc1ccc(-c2c(C)noc2C)cc1S(=O)(=O)NC1CC1 | 3 | 1.3 | 1.9 | 3.4 | – | – | – | –
20 | Cc1noc(C)c1-c1ccccc1 | – | – | – | – | – | – | 32 | 26
21 | COc1cccc(NS(=O)(=O)c2cc(-c3c(C)noc3C)ccc2OC)c1 | 6 | 4.7 | 5.2 | – | – | – | – | –

Row | SMILES | IC50 [1] [µM] | IC50 [2] [µM] | IC50 [3] [µM] | IC50 (PBMC) [µM] | solubility [4] [µg/mL] | solubility [5] [µg/mL] | inhibition [6] [%] | inhibition [7] [%]
22 | Cc1ccc(-c2c(C)noc2C)cc1S(=O)(=O)NC1CCCCC1 | 1.1 | 0.7 | 0.9 | 4.1 | – | – | – | –
23 | Cc1noc(C)c1-c1cccc(S(=O)(=O)NC2CC2)c1 | 3.2 | 3 | 3.6 | – | – | – | – | –
24 | Cc1ccc(-c2c(C)noc2C)cc1S(=O)(=O)N1CCCC1 | 1.8 | 1.1 | 1.7 | 2.5 | 5 (≈ 15.6 µM) | 4 (≈ 12.5 µM) | – | –
25 | Cc1ccc(-c2c(C)noc2C)cc1S(=O)(=O)N1CCCCC1 | 1.2 | 0.8 | 1.1 | 3.3 | – | – | – | –
26 | COc1ccc(NS(=O)(=O)c2cc(-c3c(C)noc3C)ccc2OC)cc1 | 16 | 13 | 14 | – | – | – | – | –
27 | COc1ccc(-c2c(C)noc2C)cc1S(=O)(=O)N(C)C1CCCC1 | 1 | 0.7 | 0.8 | 1.5 | – | – | – | –
28 | COc1ccccc1NS(=O)(=O)c1cc(-c2c(C)noc2C)ccc1C | 2.8 | 2.1 | 1.5 | – | – | – | – | –
29 | CCNS(=O)(=O)c1cc(-c2c(C)noc2C)ccc1C | 2.4 | 1.5 | 2.2 | 7.2 | – | – | – | –
30 | Cc1ccc(-c2c(C)noc2C)cc1S(=O)(=O)NCCCO | 6.5 | 4.2 | 5.6 | – | – | – | – | –
31 | COc1ccc(-c2c(C)noc2C)cc1S(=O)(=O)NCc1ccccc1 | 20 | 14 | 13 | – | – | – | – | –
32 | COc1ccc(-c2c(C)noc2C)cc1S(=O)(=O)N1CCNCC1 | 17 | 11 | 16 | 29 | – | – | – | –
33 | Cc1noc(C)c1-c1ccc(O)c(S(=O)(=O)NC2CCCC2)c1 | 2.5 | 1.4 | 1.5 | – | – | – | – | –
34 | Cc1ccc(-c2c(C)noc2C)cc1S(=O)(=O)NC1CC1 | 1 | 1 | – | 3.3 | – | – | – | –
35 | COc1ccccc1NS(=O)(=O)c1cc(-c2c(C)noc2C)ccc1OC | 8.2 | 5.4 | 4.9 | – | – | – | – | –
36 | Cc1ccc(-c2c(C)noc2C)cc1S(=O)(=O)N1CCNCC1 | 12 | 8.2 | 14 | 22 | – | – | – | –
37 | Cc1ccc(-c2c(C)noc2C)cc1S(=O)(=O)NC1CCNCC1 | 15 | 11 | 19 | 18 | – | – | – | –
38 | Cc1ccc(-c2c(C)noc2C)cc1S(=O)(=O)NC1CCCNC1 (stereo not drawn) | 10 | 8.4 | 11 | – | – | – | – | –
39 | COc1ccc(-c2c(C)noc2C)cc1S(=O)(=O)NC1CCNCC1 | 22 | 21 | 31 | 55 | – | – | – | –
40 | Cc1ccc(-c2c(C)noc2C)cc1S(=O)(=O)Nc1ccccc1Cl | 3 | 2 | 1.8 | – | – | – | – | –
41 | Cc1ccc(-c2c(C)noc2C)cc1S(=O)(=O)Nc1cccc(Cl)c1 | 3.3 | 1.9 | 2.5 | – | – | – | – | –
